Reference: ChEMBL document CHEMBL5058577, “EUbOPEN Chemogenomics Library 2 (Multiplex)” (2022)

System: HEK-293T
Assay: Multiplex assay against HEK293T
Assay type: toxicity, cell-based
Conditions: human
Outline: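 Live cells were stained at seeding with Hoechst33342, BioTracker Green Microtubule Cytoskeleton Dye, MitoTracker Red and Annexin V Alexa Fluor 680, then imaged on a CQ1 microscope at 37°C and 5% CO2 after compound addition. CellPathfinder machine-learning gating split cells into Hoechst high-intensity objects or normal cells. Normal cells were split into healthy, pyknosed or fragmented nuclei, and pyknosed cells into mitotic or apoptotic. Tubulin, mitochondrial-mass and membrane-permeability phenotypes are per cents of healthy-nucleus cells.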

[1] = 12 h, 1 µM, compound concentration 1 uM, replicate 1
[2] = 12 h, 1 µM, compound concentration 1 uM, replicate 2
[3] = 12 h, 10 µM, compound concentration 10 uM, replicate 1
[4] = 12 h, 10 µM, compound concentration 10 uM, replicate 2
[5] = 24 h, 1 µM, compound concentration 1 uM, replicate 1
[6] = 24 h, 1 µM, compound concentration 1 uM, replicate 2
[7] = 24 h, 10 µM, compound concentration 10 uM, replicate 1
[8] = 24 h, 10 µM, compound concentration 10 uM, replicate 2
[9] = 48 h, 1 µM, compound concentration 1 uM, replicate 1
[10] = 48 h, 1 µM, compound concentration 1 uM, replicate 2
[11] = 48 h, 10 µM, compound concentration 10 uM, replicate 1
[12] = 48 h, 10 µM, compound concentration 10 uM, replicate 2

COc1cc2nc(N3CCN(C(=O)c4ccco4)CC3)nc(N)c2cc1OC.Cl [PRAZOSIN HYDROCHLORIDE]
Population Apoptotic (%) [1]: 32% | Population Fragmented Nuclei (%) [1]: 10% | Population Healthy Nuclei (%) [1]: 77% | Population Hoechst High Intensity Objects (%) [1]: 6% | Population Membrane Permeable-Phenotype (%) [1]: 0% | Population Mitochondria Different-Phenotype (%) [1]: 35% | Population Mitotic Cells (%) [1]: 67% | Population Normal (%) [1]: 93% | Population Pyknosed Nuclei (%) [1]: 11% | Population Tubulin-Different-Phenotype (%) [1]: 23% | Total Cell Count [1]: 448 | Population Apoptotic (%) [2]: 56% | Population Fragmented Nuclei (%) [2]: 6% | Population Mitochondria Different-Phenotype (%) [2]: 66% | Population Mitotic Cells (%) [2]: 43% | Population Pyknosed Nuclei (%) [2]: 16% | Population Tubulin-Different-Phenotype (%) [2]: 22% | Total Cell Count [2]: 290 | Population Apoptotic (%) [3]: 38% | Population Fragmented Nuclei (%) [3]: 9% | Population Healthy Nuclei (%) [3]: 75% | Population Hoechst High Intensity Objects (%) [3]: 10% | Population Membrane Permeable-Phenotype (%) [3]: 0% | Population Mitochondria Different-Phenotype (%) [3]: 62% | Population Mitotic Cells (%) [3]: 61% | Population Normal (%) [3]: 89% | Population Pyknosed Nuclei (%) [3]: 14% | Population Tubulin-Different-Phenotype (%) [3]: 45% | Total Cell Count [3]: 348 | Population Apoptotic (%) [4]: 55% | Population Fragmented Nuclei (%) [4]: 5% | Population Healthy Nuclei (%) [4]: 77% | Population Hoechst High Intensity Objects (%) [4]: 9% | Population Mitochondria Different-Phenotype (%) [4]: 61% | Population Mitotic Cells (%) [4]: 44% | Population Normal (%) [4]: 90% | Population Pyknosed Nuclei (%) [4]: 16% | Population Tubulin-Different-Phenotype (%) [4]: 25% | Total Cell Count [4]: 404 | Population Apoptotic (%) [5]: 38% | Population Fragmented Nuclei (%) [5]: 9% | Population Healthy Nuclei (%) [5]: 82% | Population Hoechst High Intensity Objects (%) [5]: 3% | Population Membrane Permeable-Phenotype (%) [5]: 0% | Population Mitochondria Different-Phenotype (%) [5]: 25% | Population Mitotic Cells (%) [5]: 61% | Population Normal (%) [5]: 96% | Population Pyknosed Nuclei (%) [5]: 7% | Population Tubulin-Different-Phenotype (%) [5]: 10% | Total Cell Count [5]: 660 | Population Apoptotic (%) [6]: 51% | Population Healthy Nuclei (%) [6]: 80% | Population Hoechst High Intensity Objects (%) [6]: 5% | Population Mitochondria Different-Phenotype (%) [6]: 45% | Population Mitotic Cells (%) [6]: 48% | Population Normal (%) [6]: 94% | Population Pyknosed Nuclei (%) [6]: 10% | Population Tubulin-Different-Phenotype (%) [6]: 16% | Total Cell Count [6]: 364 | Population Apoptotic (%) [7]: 50% | Population Fragmented Nuclei (%) [7]: 12% | Population Healthy Nuclei (%) [7]: 77% | Population Hoechst High Intensity Objects (%) [7]: 5% | Population Membrane Permeable-Phenotype (%) [7]: 0% | Population Mitochondria Different-Phenotype (%) [7]: 40% | Population Mitotic Cells (%) [7]: 50% | Population Normal (%) [7]: 94% | Population Pyknosed Nuclei (%) [7]: 9% | Population Tubulin-Different-Phenotype (%) [7]: 32% | Total Cell Count [7]: 463 | Population Apoptotic (%) [8]: 54% | Population Fragmented Nuclei (%) [8]: 11% | Population Healthy Nuclei (%) [8]: 78% | Population Membrane Permeable-Phenotype (%) [8]: 1% | Population Mitochondria Different-Phenotype (%) [8]: 42% | Population Mitotic Cells (%) [8]: 45% | Population Pyknosed Nuclei (%) [8]: 10% | Population Tubulin-Different-Phenotype (%) [8]: 20% | Total Cell Count [8]: 534 | Population Apoptotic (%) [9]: 36% | Population Fragmented Nuclei (%) [9]: 17% | Population Healthy Nuclei (%) [9]: 76% | Population Hoechst High Intensity Objects (%) [9]: 1% | Population Membrane Permeable-Phenotype (%) [9]: 1% | Population Mitochondria Different-Phenotype (%) [9]: 16% | Population Mitotic Cells (%) [9]: 63% | Population Normal (%) [9]: 98% | Population Pyknosed Nuclei (%) [9]: 5% | Population Tubulin-Different-Phenotype (%) [9]: 8% | Total Cell Count [9]: 1114 | Population Apoptotic (%) [10]: 38% | Population Fragmented Nuclei (%) [10]: 16% | Population Hoechst High Intensity Objects (%) [10]: 2% | Population Membrane Permeable-Phenotype (%) [10]: 0% | Population Mitochondria Different-Phenotype (%) [10]: 23% | Population Mitotic Cells (%) [10]: 61% | Population Normal (%) [10]: 97% | Population Pyknosed Nuclei (%) [10]: 6% | Population Tubulin-Different-Phenotype (%) [10]: 9% | Total Cell Count [10]: 636 | Population Apoptotic (%) [11]: 33% | Population Fragmented Nuclei (%) [11]: 17% | Population Healthy Nuclei (%) [11]: 75% | Population Hoechst High Intensity Objects (%) [11]: 4% | Population Membrane Permeable-Phenotype (%) [11]: 2% | Population Mitochondria Different-Phenotype (%) [11]: 32% | Population Mitotic Cells (%) [11]: 66% | Population Normal (%) [11]: 95% | Population Pyknosed Nuclei (%) [11]: 7% | Population Tubulin-Different-Phenotype (%) [11]: 17% | Total Cell Count [11]: 693 | Population Apoptotic (%) [12]: 23% | Population Fragmented Nuclei (%) [12]: 14% | Population Healthy Nuclei (%) [12]: 78% | Population Membrane Permeable-Phenotype (%) [12]: 1% | Population Mitochondria Different-Phenotype (%) [12]: 21% | Population Mitotic Cells (%) [12]: 76% | Population Tubulin-Different-Phenotype (%) [12]: 11% | Total Cell Count [12]: 778

COCCCN1CCC(NC(=O)c2cc(Cl)c(N)c3c2OCC3)CC1 [PRUCALOPRIDE]
Population Apoptotic (%) [1]: 22% | Population Fragmented Nuclei (%) [1]: 10% | Population Healthy Nuclei (%) [1]: 80% | Population Hoechst High Intensity Objects (%) [1]: 8% | Population Membrane Permeable-Phenotype (%) [1]: 0% | Population Mitochondria Different-Phenotype (%) [1]: 36% | Population Mitotic Cells (%) [1]: 77% | Population Normal (%) [1]: 91% | Population Pyknosed Nuclei (%) [1]: 9% | Population Tubulin-Different-Phenotype (%) [1]: 21% | Total Cell Count [1]: 416 | Population Apoptotic (%) [2]: 31% | Population Fragmented Nuclei (%) [2]: 4% | Population Healthy Nuclei (%) [2]: 82% | Population Hoechst High Intensity Objects (%) [2]: 7% | Population Mitochondria Different-Phenotype (%) [2]: 59% | Population Mitotic Cells (%) [2]: 68% | Population Normal (%) [2]: 92% | Population Pyknosed Nuclei (%) [2]: 12% | Population Tubulin-Different-Phenotype (%) [2]: 16% | Total Cell Count [2]: 397 | Population Apoptotic (%) [3]: 37% | Population Fragmented Nuclei (%) [3]: 8% | Population Healthy Nuclei (%) [3]: 74% | Population Hoechst High Intensity Objects (%) [3]: 4% | Population Membrane Permeable-Phenotype (%) [3]: 0% | Population Mitochondria Different-Phenotype (%) [3]: 59% | Population Mitotic Cells (%) [3]: 62% | Population Normal (%) [3]: 95% | Population Pyknosed Nuclei (%) [3]: 17% | Population Tubulin-Different-Phenotype (%) [3]: 43% | Total Cell Count [3]: 421 | Population Apoptotic (%) [4]: 56% | Population Fragmented Nuclei (%) [4]: 10% | Population Healthy Nuclei (%) [4]: 72% | Population Hoechst High Intensity Objects (%) [4]: 10% | Population Mitochondria Different-Phenotype (%) [4]: 75% | Population Mitotic Cells (%) [4]: 43% | Population Normal (%) [4]: 89% | Population Tubulin-Different-Phenotype (%) [4]: 35% | Total Cell Count [4]: 261 | Population Apoptotic (%) [5]: 20% | Population Fragmented Nuclei (%) [5]: 11% | Population Healthy Nuclei (%) [5]: 78% | Population Hoechst High Intensity Objects (%) [5]: 5% | Population Membrane Permeable-Phenotype (%) [5]: 1% | Population Mitochondria Different-Phenotype (%) [5]: 18% | Population Mitotic Cells (%) [5]: 79% | Population Normal (%) [5]: 94% | Population Pyknosed Nuclei (%) [5]: 10% | Population Tubulin-Different-Phenotype (%) [5]: 14% | Total Cell Count [5]: 590 | Population Apoptotic (%) [6]: 28% | Population Fragmented Nuclei (%) [6]: 8% | Population Healthy Nuclei (%) [6]: 84% | Population Hoechst High Intensity Objects (%) [6]: 4% | Population Membrane Permeable-Phenotype (%) [6]: 0% | Population Mitochondria Different-Phenotype (%) [6]: 39% | Population Mitotic Cells (%) [6]: 71% | Population Normal (%) [6]: 95% | Population Pyknosed Nuclei (%) [6]: 6% | Population Tubulin-Different-Phenotype (%) [6]: 10% | Total Cell Count [6]: 546 | Population Apoptotic (%) [7]: 28% | Population Fragmented Nuclei (%) [7]: 8% | Population Healthy Nuclei (%) [7]: 77% | Population Hoechst High Intensity Objects (%) [7]: 4% | Population Membrane Permeable-Phenotype (%) [7]: 0% | Population Mitochondria Different-Phenotype (%) [7]: 48% | Population Mitotic Cells (%) [7]: 71% | Population Normal (%) [7]: 95% | Population Pyknosed Nuclei (%) [7]: 13% | Population Tubulin-Different-Phenotype (%) [7]: 32% | Total Cell Count [7]: 531 | Population Apoptotic (%) [8]: 50% | Population Fragmented Nuclei (%) [8]: 13% | Population Healthy Nuclei (%) [8]: 73% | Population Hoechst High Intensity Objects (%) [8]: 9% | Population Mitochondria Different-Phenotype (%) [8]: 51% | Population Mitotic Cells (%) [8]: 50% | Population Normal (%) [8]: 90% | Population Pyknosed Nuclei (%) [8]: 12% | Population Tubulin-Different-Phenotype (%) [8]: 25% | Total Cell Count [8]: 341 | Population Apoptotic (%) [9]: 24% | Population Fragmented Nuclei (%) [9]: 15% | Population Healthy Nuclei (%) [9]: 76% | Population Hoechst High Intensity Objects (%) [9]: 2% | Population Membrane Permeable-Phenotype (%) [9]: 1% | Population Mitochondria Different-Phenotype (%) [9]: 16% | Population Mitotic Cells (%) [9]: 75% | Population Normal (%) [9]: 97% | Population Pyknosed Nuclei (%) [9]: 7% | Population Tubulin-Different-Phenotype (%) [9]: 11% | Total Cell Count [9]: 1001 | Population Apoptotic (%) [10]: 21% | Population Fragmented Nuclei (%) [10]: 11% | Population Healthy Nuclei (%) [10]: 81% | Population Hoechst High Intensity Objects (%) [10]: 1% | Population Membrane Permeable-Phenotype (%) [10]: 0% | Population Mitochondria Different-Phenotype (%) [10]: 15% | Population Mitotic Cells (%) [10]: 78% | Population Normal (%) [10]: 98% | Population Pyknosed Nuclei (%) [10]: 6% | Population Tubulin-Different-Phenotype (%) [10]: 9% | Total Cell Count [10]: 832 | Population Apoptotic (%) [11]: 20% | Population Fragmented Nuclei (%) [11]: 16% | Population Healthy Nuclei (%) [11]: 77% | Population Hoechst High Intensity Objects (%) [11]: 1% | Population Membrane Permeable-Phenotype (%) [11]: 1% | Population Mitochondria Different-Phenotype (%) [11]: 32% | Population Mitotic Cells (%) [11]: 79% | Population Normal (%) [11]: 98% | Population Pyknosed Nuclei (%) [11]: 6% | Population Tubulin-Different-Phenotype (%) [11]: 16% | Total Cell Count [11]: 772 | Population Apoptotic (%) [12]: 35% | Population Healthy Nuclei (%) [12]: 75% | Population Hoechst High Intensity Objects (%) [12]: 3% | Population Membrane Permeable-Phenotype (%) [12]: 0% | Population Mitochondria Different-Phenotype (%) [12]: 31% | Population Mitotic Cells (%) [12]: 64% | Population Normal (%) [12]: 96% | Population Pyknosed Nuclei (%) [12]: 7% | Population Tubulin-Different-Phenotype (%) [12]: 15% | Total Cell Count [12]: 528
